Results: ChEMBL document CHEMBL1139395 (J Med Chem, 2008)
≈ marks a conversion by molar mass, not a printed value.

What was measured:
[1] = Bioavailability in Sprague-Dawley rat; format: ADME, organism-based; settings: in vivo
[2] = tested on: Staphylococcus aureus; assay: Antibacterial activity against Staphylococcus aureus ATCC 29213 in absence of human serum; format: functional
[3] = tested on: Staphylococcus aureus; assay: Antibacterial activity against Staphylococcus aureus ATCC 29213 in presence of human serum; format: functional
Procedure, shortened: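 Broth microdilution MIC per CLSI methods (modified), with human serum added to the liquid medium at a final 50% for S. aureus ATCC 29213.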

[4] = tested on: Streptococcus pneumoniae; assay: Antibacterial activity against Streptococcus pneumoniae ATCC 10015; format: functional
[5] = tested on: Haemophilus influenzae; assay: Antibacterial activity against Haemophilus influenzae ATCC 51907; format: functional
[6] = tested on: Streptococcus pneumoniae; assay: Antibacterial activity against Streptococcus pneumoniae ATCC 6303; format: functional
[7] = tested on: Streptococcus pneumoniae; assay: Antibacterial activity against Streptococcus pneumoniae ATCC 6303-infeceted Sprague-Dawley rat assessed as reduction in lung bacterial density at 25 mg/kg, po administered twice at 18 and 26 hrs after bacterial challenge measured at 72 hrs postinfection; format: functional
Procedure, shortened: (§1)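 Male Sprague-Dawley rats (185-224 g), anesthetized, infected intratracheally with 0.2 mL (0.9 × 10⁷ CFU) S. pneumoniae ATCC 6303 serotype 3 grown overnight in enriched broth. Oral dosing in D5W at 18 and 26 h postinfection, 10 per group. Lungs homogenized for CFU at 72 h; mean log₁₀ CFU ± SEM against vehicle controls.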

[8] = tested on: Streptococcus pneumoniae; assay: Antibacterial activity against Streptococcus pneumoniae ATCC 6303-infeceted Sprague-Dawley rat assessed as reduction in lung bacterial density at 50 mg/kg, po administered twice at 18 and 26 hrs after bacterial challenge measured at 72 hrs postinfection; format: functional; procedure, shortened: as §1
[9] = tested on: Staphylococcus aureus; assay: Antibacterial activity against Staphylococcus aureus ATCC 29213-infected Sprague-Dawley rat assessed as reduction in bacterial density in thigh tissue at 50 mg/kg, iv administered 2 hrs after bacterial challenge measured at 8 hrs postinfection; format: functional
Procedure, shortened: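 Neutropenic male Sprague-Dawley rats (175-200 g); cyclophosphamide ip 150 mg/kg at day -4 and 50 mg/kg at day -1. Infection was 0.2 mL of 1 × 10⁷ CFU/mL S. aureus ATCC 29213 in saline, im into the thigh. Single iv tail-vein bolus at 2 h postinfection, D5W vehicle. Thighs homogenized for CFU 6 h post-dose; 0 h controls taken at 2 h. Mean log₁₀ CFU ± SEM; one-way ANOVA with Dunnett's test.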

[10] = Clearance in Sprague-Dawley rat; format: ADME, organism-based; settings: in vivo
[11] = Half life in Sprague-Dawley rat; format: ADME, organism-based; settings: in vivo
[12] = Volume of distribution at steady state in Sprague-Dawley rat; format: ADME, organism-based; settings: in vivo, read-out: Vdss
[13] = target: DNA gyrase (Staphylococcus aureus, UniProt P0A0K8+P20831); assay: Inhibition of Staphylococcus aureus DNA gyrase; format: protein-complex assay
[14] = Inhibition of Escherichia coli DNA gyrase
[15] = Inhibition of Escherichia coli topoisomerase 4

Sequence of DNA gyrase (P0A0K8 whole entry): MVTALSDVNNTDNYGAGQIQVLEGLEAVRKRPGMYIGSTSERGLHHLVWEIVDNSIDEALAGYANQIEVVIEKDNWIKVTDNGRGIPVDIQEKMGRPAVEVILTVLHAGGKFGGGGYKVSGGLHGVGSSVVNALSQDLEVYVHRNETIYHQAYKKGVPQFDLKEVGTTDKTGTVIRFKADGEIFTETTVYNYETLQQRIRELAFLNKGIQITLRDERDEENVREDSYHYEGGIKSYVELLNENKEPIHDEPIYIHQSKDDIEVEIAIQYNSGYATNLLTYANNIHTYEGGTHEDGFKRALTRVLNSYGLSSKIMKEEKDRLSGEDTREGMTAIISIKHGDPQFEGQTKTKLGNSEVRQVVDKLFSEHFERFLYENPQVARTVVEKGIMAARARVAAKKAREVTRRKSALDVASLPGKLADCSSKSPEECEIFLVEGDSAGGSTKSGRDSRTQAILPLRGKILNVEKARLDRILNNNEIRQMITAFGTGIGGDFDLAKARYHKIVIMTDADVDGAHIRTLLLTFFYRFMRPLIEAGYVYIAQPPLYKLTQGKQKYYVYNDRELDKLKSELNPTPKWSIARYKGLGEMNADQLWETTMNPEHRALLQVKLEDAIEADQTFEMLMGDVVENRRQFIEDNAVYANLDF
Sequence of DNA gyrase (P20831 whole entry): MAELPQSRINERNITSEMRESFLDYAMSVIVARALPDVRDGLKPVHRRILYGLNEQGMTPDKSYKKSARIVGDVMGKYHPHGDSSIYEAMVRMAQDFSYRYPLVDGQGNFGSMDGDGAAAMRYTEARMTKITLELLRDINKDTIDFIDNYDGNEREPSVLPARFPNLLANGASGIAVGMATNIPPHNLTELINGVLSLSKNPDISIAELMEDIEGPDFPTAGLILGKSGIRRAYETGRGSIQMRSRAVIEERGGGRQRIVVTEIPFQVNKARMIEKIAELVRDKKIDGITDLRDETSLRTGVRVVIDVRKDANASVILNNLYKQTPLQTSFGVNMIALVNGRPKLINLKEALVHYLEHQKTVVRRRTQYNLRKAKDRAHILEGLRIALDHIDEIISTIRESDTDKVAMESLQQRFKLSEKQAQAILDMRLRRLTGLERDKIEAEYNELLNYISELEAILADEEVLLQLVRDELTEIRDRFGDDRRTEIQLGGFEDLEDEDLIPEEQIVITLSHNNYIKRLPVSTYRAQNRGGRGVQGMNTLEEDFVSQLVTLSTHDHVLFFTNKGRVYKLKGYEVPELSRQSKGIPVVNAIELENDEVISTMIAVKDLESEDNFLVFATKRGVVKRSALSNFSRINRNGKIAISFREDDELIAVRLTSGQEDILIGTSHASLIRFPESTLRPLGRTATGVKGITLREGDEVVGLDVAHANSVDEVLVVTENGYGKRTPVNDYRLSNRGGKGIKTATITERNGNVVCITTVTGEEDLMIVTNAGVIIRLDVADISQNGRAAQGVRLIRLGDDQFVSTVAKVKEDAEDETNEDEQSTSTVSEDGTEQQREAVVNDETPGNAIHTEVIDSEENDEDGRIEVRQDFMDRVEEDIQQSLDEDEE

| Compound | bioavailability [1] | MIC [2] | MIC [3] | MIC [4] | MIC [5] | MIC [6] | log10cfu [7] | log10cfu [8] | log10cfu [9] | clearance [10] | half-life [11] | Vd [12] | Ki [13] | Ki [14] | Ki [15] |
| --- | --- | --- | --- | --- | --- | --- | --- | --- | --- | --- | --- | --- | --- | --- | --- |
| CCNC(=O)Nc1nc2cc(-c3cccnc3)cc(-c3ncccc3F)c2[nH]1 | 88.4% | 0.031 µg/mL (≈ 0.0824 µM) | 0.5 µg/mL | 0.004 µg/mL (≈ 0.0106 µM) | 1 µg/mL (≈ 2.66 µM) | 0.008 µg/mL (≈ 0.0213 µM) | 4.8 | 5.6 | 1.5 | 14.4 mL/min/kg | 42 min | 1.6 L/kg | 14 nM | < 4 nM | 23 nM |
| CCNC(=O)Nc1nc2cc(-c3cnc(OC)nc3)c(OC)cc2[nH]1 | – | 2 µg/mL (≈ 5.84 µM) | 8 µg/mL | 0.125 µg/mL (≈ 0.365 µM) | 4 µg/mL (≈ 11.7 µM) | – | – | – | – | – | – | – | 44 nM | 15 nM | 680 nM |
| CCOC(=O)Nc1nc2cc(/C=C/c3ccc(O)cc3)ccc2[nH]1 | – | > 16 µg/mL | > 16 µg/mL | > 16 µg/mL | > 16 µg/mL | – | – | – | – | – | – | – | 2000 nM | 20000 nM | > 60000 nM |
| CCNC(=O)Nc1nc2cc(-n3cnc(C(=O)NC4CC4)c3)c(F)cc2[nH]1 | – | 4 µg/mL (≈ 10.8 µM) | 8 µg/mL | 0.063 µg/mL (≈ 0.17 µM) | 4 µg/mL (≈ 10.8 µM) | – | – | – | – | – | – | – | 10 nM | < 4 nM | 78 nM |
| CCNC(=O)Nc1nc2cc(-c3cccnc3)c(F)cc2[nH]1 | – | 1 µg/mL (≈ 3.34 µM) | 16 µg/mL | 0.25 µg/mL (≈ 0.835 µM) | 16 µg/mL (≈ 53.5 µM) | – | – | – | – | – | – | – | 38 nM | 33 nM | 680 nM |
| CCNC(=O)Nc1nc2cc(-c3cccnc3)c(C)cc2[nH]1 | – | 16 µg/mL (≈ 54.2 µM) | > 16 µg/mL | 0.5 µg/mL (≈ 1.69 µM) | 16 µg/mL (≈ 54.2 µM) | – | – | – | – | – | – | – | 85 nM | 61 nM | 1400 nM |
| CCNC(=O)Nc1nc2cc(-c3cccnc3)ccc2[nH]1 | – | 16 µg/mL (≈ 56.9 µM) | > 16 µg/mL | 2 µg/mL (≈ 7.11 µM) | 16 µg/mL (≈ 56.9 µM) | – | – | – | – | – | – | – | 130 nM | 81 nM | 2300 nM |
| CCNC(=O)Nc1nc2cc(-c3ccccc3)ccc2[nH]1 | – | > 16 µg/mL | > 16 µg/mL | > 16 µg/mL | > 16 µg/mL | – | – | – | – | – | – | – | 470 nM | 400 nM | 9500 nM |
| CCNC(=O)Nc1nc2cc(-c3cccnc3)c(OC)cc2[nH]1 | – | 16 µg/mL (≈ 51.4 µM) | > 16 µg/mL | 2 µg/mL (≈ 6.42 µM) | > 16 µg/mL | – | – | – | – | – | – | – | 190 nM | 130 nM | 3500 nM |
| CCNC(=O)Nc1nc2cc(-c3cccnc3)c(N3CCCCC3)cc2[nH]1 | – | 16 µg/mL (≈ 43.9 µM) | > 16 µg/mL | 2 µg/mL (≈ 5.49 µM) | > 16 µg/mL | – | – | – | – | – | – | – | 81 nM | 120 nM | 3300 nM |
| CCNC(=O)Nc1nc2cc(-c3cncnc3)cc(-n3cccn3)c2[nH]1 | – | 0.031 µg/mL (≈ 0.089 µM) | 0.25 µg/mL | < 0.008 µg/mL | 0.25 µg/mL (≈ 0.718 µM) | – | – | – | – | – | – | – | 16 nM | < 4 nM | 58 nM |
